Experimental data as given in ChEMBL document CHEMBL5236602, “Synthesis and Characterization of NUC-7738, an Aryloxy Phosphoramidate of 3'-Deoxyadenosine, as a Potential Anticancer Agent” (J Med Chem, 2022).

How the values were obtained:
[1] = system: HL-60; assay: Cytotoxicity against human HL-60 cells assessed as maximum cell growth inhibition incubated for 72 hrs by MTS assay relative to control; format: functional
In short: (§1)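 Cells from the 20-line panel were seeded the day before dosing, then exposed to compound for 72 h. MTS was added, followed by 4 h at 37 °C, and absorbance was read. Nine serial 3.16-fold dilutions were tested, top 198 μM, in duplicate. MI% is the maximum inhibitory effect across the tested concentration range.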

[2] = system: KG-1; assay: Cytotoxicity against human KG-1 cells assessed as cell death incubated for 72 hrs by MTS assay; format: functional
In short: (§2)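 Contracted MTS assay. Cells seeded the day before treatment and exposed 72 h to nine serial concentrations (3.16-fold steps, top 198 μM), tested in duplicate. MTS added, then 4 h at 37 °C and absorbance read. LC50 is the concentration killing 50% of cells. MI% is the maximum inhibition over the tested range.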

[3] = system: MOLT-4; assay: Cytotoxicity against human MOLT-4 cells assessed as maximum cell growth inhibition incubated for 72 hrs by MTS assay relative to control; format: functional; in short: as §1
[4] = system: THP-1; assay: Cytotoxicity against human THP-1 cells assessed as cell death incubated for 72 hrs by MTS assay; format: functional; conditions: read-out: LC50 (the source's name); in short: as §2
[5] = system: HEL 92.1.7; assay: Cytotoxicity against human HEL 92.1.7 cells assessed as cell death incubated for 72 hrs by MTS assay; format: functional; conditions: read-out: LC50 (the source's name); in short: as §2
[6] = system: NCI-H929; assay: Cytotoxicity against human NCI-H929 cells assessed as cell death incubated for 72 hrs by MTS assay; format: functional; conditions: read-out: LC50 (the source's name); in short: as §2
[7] = system: RPMI-8226; assay: Cytotoxicity against human RPMI-8226 cells assessed as cell death incubated for 72 hrs by MTS assay; format: functional; conditions: read-out: LC50 (the source's name); in short: as §2
[8] = system: Jurkat; assay: Cytotoxicity against human Jurkat cells assessed as maximum cell growth inhibition incubated for 72 hrs by MTS assay relative to control; format: functional; in short: as §1
[9] = Cytotoxicity against human HS 445 cells assessed as cell death incubated for 72 hrs by MTS assay; format: functional; conditions: read-out: LC50 (the source's name); in short: as §2
[10] = system: HepG2; assay: Cytotoxicity against human HepG2 cells assessed as cell death incubated for 72 hrs by MTS assay; format: functional; conditions: read-out: LC50 (the source's name); in short: as §2
[11] = system: MCF7; assay: Cytotoxicity against human MCF7 cells assessed as maximum cell growth inhibition incubated for 72 hrs by MTS assay relative to control; format: functional; in short: as §1
[12] = system: BXPC-3; assay: Cytotoxicity against human BXPC-3 cells assessed as cell death incubated for 72 hrs by MTS assay; format: functional; conditions: read-out: LC50 (the source's name); in short: as §2
[13] = Prodrug conversion in human CCRF-CEM cells assessed as fold increase in 3'-dATP level at 50 uM incubated for 2 hrs by LC-MS/MS analysis relative to 3'-Deoxyadenosine; format: ADME, cell-based
[14] = Prodrug conversion in human K562 cells assessed as fold increase in 3'-dATP level at 50 uM incubated for 2 hrs by LC-MS/MS analysis relative to 3'-Deoxyadenosine; format: ADME, cell-based; conditions: k562, 2 h
[15] = Metabolic stability in pooled cryopreserved human hepatocytes assessed as intrinsic clearance measured per 10^6 cells at 1 uM incubated for 60 mins by HPLC-MS/MS analysis; format: ADME, cell-based, Hepatocyte; conditions: 1 h
In short: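 Pooled cryopreserved human hepatocytes were thawed, washed and resuspended in Krebs–Henseleit buffer, pH 7.3. Compound was added at 1 μM final and incubated 0 and 60 min at 37 °C/5% CO2. Reactions were stopped with acetonitrile, centrifuged, and the supernatant analysed by HPLC-MS/MS.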

`C[C@@H](NP(=O)(OC[C@@H]1C[C@@H](O)[C@H](n2cnc3c(N)ncnc32)O1)Oc1cccc2ccccc12)C(=O)OCc1ccccc1` (stereo not given in full) showed an Imax [1] of 100%, an LC50 [2] of 11.03 µM and an Imax [3] of 100%. It also gave a CC50 [4] of 46.5 µM, a CC50 [5] of 2.94 µM and a CC50 [6] of 3.38 µM. For the same compound, the CC50 [7] was 19 µM, the Imax [8] was 100% and the CC50 [9] was 10.2 µM. The CC50 [10] was 11.5 µM, the Imax [11] was 99% and the CC50 [12] was 74 µM. The “fold change (FC)” value [13] was 3, the “fold change (FC)” value [14] was 3 and the CLint [15] was 20.8 µL/min/1e6 cells.
